Laboratory results from ChEMBL document CHEMBL4033754, “Antiobesity Effect of a Short-Length Peptide YY Analogue after Continuous Administration in Mice” (ACS Med Chem Lett, 2017).
Active and inactive are the calls of the source. The calls are words filed in the database; no cut-off is given here. Where a SMILES comes first, the peptide text is derived from it. [ ]: non-standard residue; d: D form. The star is where a group is joined. ξ: configuration not given here. ξCha = NC(CC1CCCCC1)C(=O)O; Aib = CC(C)(N)C(=O)O; Bz = O=C(c1ccccc1)*

Legend:
[1] = Mean residence time in C57BL/6J mouse at 1 mg/kg, iv after 24 hrs by LC-MS/MS analysis; assay type: ADME, organism-based; details: in vivo
Method in brief: (§1)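 Single 1 mg/kg dose, intravenous or subcutaneous, to C57BL/6J mice. Blood sampled at 5, 10, 15, 30 min and 1, 3, 6, 8, 24 h post-dose. Plasma peptide quantified by LC/MS/MS. Parameters derived from the mean (n = 3) plasma concentration–time profile.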

Mus musculus [2] = test: Mean absorption time in C57BL/6J mouse at 1 mg/kg through subcutaneous administration after 24 hrs by LC-MS/MS analysis; assay type: ADME, organism-based; details: in vivo, sc; method in brief: as §1
[3] = Plasma concentration in C57BL/6J mouse at 1 mg/kg, iv after 5 mins by LC-MS/MS analysis; assay type: ADME, organism-based; method in brief: as §1
Mus musculus [4] = test: AUC (0 to 24 hrs) in C57BL/6J mouse at 1 mg/kg, iv by LC-MS/MS analysis; assay type: ADME, organism-based; parameters: dose 1 mg/kg, time < 24 hr, route intravenous; details: in vivo; method in brief: as §1
[5] = Volume of distribution at steady state in C57BL/6J mouse at 1 mg/kg, iv after 24 hrs by LC-MS/MS analysis; assay type: ADME, organism-based; details: in vivo, read-out: Vdss; method in brief: as §1
Mus musculus [6] = test: Total clearance in C57BL/6J mouse at 1 mg/kg, iv after 24 hrs by LC-MS/MS analysis; assay type: ADME, organism-based; details: in vivo; method in brief: as §1
[7] = Cmax in C57BL/6J mouse at 1 mg/kg through subcutaneous administration after 24 hrs by LC-MS/MS analysis; assay type: ADME, organism-based; parameters: dose 1 mg/kg, route subcutaneous; details: in vivo, sc; method in brief: as §1
[8] = Tmax in C57BL/6J mouse at 1 mg/kg through subcutaneous administration after 24 hrs by LC-MS/MS analysis; assay type: ADME, organism-based; details: in vivo, sc; method in brief: as §1
[9] = AUC (0 to 24 hrs) in C57BL/6J mouse at 1 mg/kg through subcutaneous administration after 24 hrs by LC-MS/MS analysis; assay type: ADME, organism-based; parameters: time < 24 hr, dose 1 mg/kg, route subcutaneous; details: in vivo, sc; method in brief: as §1
[10] = Mean residence time in C57BL/6J mouse at 1 mg/kg through subcutaneous administration after 24 hrs by LC-MS/MS analysis; assay type: ADME, organism-based; details: in vivo, sc; method in brief: as §1
[11] = Bioavailability in C57BL/6J mouse at 1 mg/kg through subcutaneous administration after 24 hrs by LC-MS/MS analysis; assay type: ADME, organism-based; details: in vivo, sc; method in brief: as §1
[12] = target: T1, Neuropeptide Y receptor type 2 (Homo sapiens, UniProt P49146); test: Displacement of [125I]-PYY from human Y2R expressed in CHO cell membranes after 60 mins by liquid scintillation method
T1 sequence (P49146 whole entry): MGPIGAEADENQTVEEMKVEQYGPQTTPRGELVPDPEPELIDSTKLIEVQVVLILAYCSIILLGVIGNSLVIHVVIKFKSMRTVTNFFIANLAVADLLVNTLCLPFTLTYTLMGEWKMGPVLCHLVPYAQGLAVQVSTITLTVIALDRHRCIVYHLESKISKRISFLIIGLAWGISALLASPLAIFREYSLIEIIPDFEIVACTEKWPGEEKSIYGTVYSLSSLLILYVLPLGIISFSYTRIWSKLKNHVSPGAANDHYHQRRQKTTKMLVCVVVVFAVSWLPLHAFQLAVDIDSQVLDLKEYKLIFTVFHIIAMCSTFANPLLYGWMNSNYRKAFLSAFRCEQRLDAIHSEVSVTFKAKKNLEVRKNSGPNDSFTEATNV

[13] = target: T1, Neuropeptide Y receptor type 2; test: Agonist activity at human Y2R expressed in CHO cell membranes assessed as [35S]GTPgammaS binding after 120 mins by liquid scintillation method; assay type: functional
Mus musculus [14] = test: Antiobesity activity in diet-induced obese C57BL/6J mouse model assessed as reduction in body weight at 1 mg/kg administered via subcutaneous osmotic pumps for 6 to 7 days relative to control; assay type: functional; parameters: scale not given: the % may be the effect or the level left
Method in brief: (§2)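 Male C57BL/6J DIO mice received peptides at 1 mg/(kg·day) by continuous subcutaneous osmotic pump for 6–7 days (n = 6 per group). Body weight reduction expressed as a percentage versus vehicle.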

Mus musculus [15] = test: Anorectic activity in lean mouse assessed as inhibition of food intake at 1000 nmol/kg through bolus subcutaneous administration relative to control; assay type: functional; details: sc
Mus musculus [16] = test: Antiobesity activity in diet-induced obese C57BL/6J mouse assessed as reduction in body weight at 1 mg/kg administered via subcutaneous osmotic pumps for 7 days relative to control; assay type: functional; parameters: scale not given: the % may be the effect or the level left; method in brief: as §2
Mus musculus [17] = test: Anorectic activity in lean mouse assessed as inhibition of food intake at 300 nmol/kg through bolus subcutaneous administration relative to control; assay type: functional; details: sc
Mus musculus [18] = test: Antiobesity activity in lean C57BL/6J mouse assessed as inhibition of food intake at 1 mg/kg administered via subcutaneous osmotic pumps for 3 continuous days relative to control; details: sc
Mus musculus [19] = test: Antiobesity activity in lean C57BL/6J mouse assessed as inhibition of food intake at 0.3 mg/kg administered via subcutaneous osmotic pumps for 3 continuous days relative to control; details: sc
Mus musculus [20] = test: Antiobesity activity in diet-induced obese C57BL/6J mouse assessed as inhibition of food intake at 1 mg/kg administered via subcutaneous osmotic pumps for 7 days measured on day 4 of dosing; assay type: functional, organism-based
Method in brief: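 DIO mice given peptides continuously by subcutaneous osmotic pump for 7 days (n = 6), with body weight and cumulative food intake tracked daily. Statistics versus vehicle by Student's t test or Aspin-Welch test.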

SMILES	MRT [1] [min]	MAT (Mus musculus [2]) [h]	concentration at 5 min [3] [nM]	AUC (Mus musculus [4]) [µM·h]	Vd [5] [L/kg]	CL (Mus musculus [6]) [mL/min/kg]	Cmax [7] [nM]	Tmax [8] [min]	AUC(0-t) at 24 h [9] [µM·h]	MRT [10] [min]	bioavailability [11] [%]	IC50 [12] [nM]	EC50 [13] [nM]	Activity (Mus musculus [14]) [%]	inhibition in vivo at 1 µmol/kg (Mus musculus [15]) [%]	Activity (Mus musculus [16]) [%]	inhibition in vivo at 0.3 µmol/kg (Mus musculus [17]) [%]	inhibition in vivo at 1 mg/kg (Mus musculus [18]) [%]	inhibition in vivo at 0.3 mg/kg (Mus musculus [19]) [%]	inhibition (Mus musculus [20])
CC(=O)N[C@@H](CO)C(=O)N1C[C@@H](O)C[C@@H]1C(=O)N[C@@H](CCCNC(=N)N)C(=O)N[C@@H](Cc1cnc[nH]1)C(=O)N[C@@H](CC1CCCCC1)C(=O)N[C@@H](CC1CCCCC1)C(=O)N[C@@H](CC(N)=O)C(=O)N[C@@H](CC(C)C)C(=O)NC(C)(C)C(=O)N[C@H](C(=O)N[C@@H](CCCNC(=N)N)C(=O)N[C@@H](CCC(N)=O)C(=O)N[C@@H](CCCNC(=N)N)C(=O)N[C@@H](CC1CCCCC1)C(N)=O)[C@@H](C)O [listing 1 of 2 here]	10.8	0.14	935	0.18	0.533	49.47	98.1	10.2	0.0336	19.2										
CC(C)C[C@H](NC(=O)[C@H](CC(N)=O)NC(=O)C(CC1CCCCC1)NC(=O)C(CC1CCCCC1)NC(=O)[C@H](Cc1cnc[nH]1)NC(=O)[C@H](CCCNC(=N)N)NC(=O)c1ccccc1)C(=O)NC(C)(C)C(=O)N[C@H](C(=O)N[C@@H](CCCNC(=N)N)C(=O)N[C@@H](CCC(N)=O)C(=O)N[C@@H](CCCNC(=N)N)C(=O)NC(CC1CCCCC1)C(N)=O)[C@@H](C)O (stereo partly specified) (Bz-RH[ξCha][ξCha]NL[Aib]TRQR[ξCha]-NH2)	27	2.72	7550	3.56	0.073	2.7	75.6	15	0.209	190	5.9	7.4	2	0.4	20					
CC(=O)N[C@@H](CO)C(=O)N1C[C@@H](O)C[C@@H]1C(=O)N[C@@H](CCCNC(=N)N)C(=O)N[C@@H](Cc1cnc[nH]1)C(=O)N[C@@H](CC1CCCCC1)C(=O)N[C@@H](CC1CCCCC1)C(=O)N[C@@H](CC(N)=O)C(=O)N[C@@H](CC(C)C)C(=O)NC(C)(C)C(=O)N[C@H](C(=O)N[C@@H](CCCNC(=N)N)C(=O)N[C@@H](CCC(N)=O)C(=O)N[C@@H](CCCNC(=N)N)C(=O)N[C@@H](CC1CCCCC1)C(N)=O)[C@@H](C)O [listing 2 of 2 here]														-10.2		7.4	23	79	47	
CC(=O)N[C@@H](CO)C(=O)N1C[C@@H](O)C[C@@H]1C(=O)N[C@@H](CCCNC(=N)N)C(=O)N[C@@H](Cc1cnc[nH]1)C(=O)NC(CC1CCCCC1)C(=O)NC(CC1CCCCC1)C(=O)N[C@@H](CC(N)=O)C(=O)N[C@@H](CC(C)C)C(=O)NC(C)(C)C(=O)N[C@H](C(=O)N[C@@H](CCCNC(=N)N)C(=O)N[C@@H](CCC(N)=O)C(=O)N[C@@H](CCCNC(=N)N)C(=O)NC(CC1CCCCC1)C(N)=O)[C@@H](C)O (stereo partly specified)																				Active
